Assay results: ChEMBL document CHEMBL1789904, “Imaging of Plasmodium liver stages to drive next-generation antimalarial drug discovery” (Science, 2011)
“And” between values parts separate entries of the source, which are not always exact repeats. Equal entries are not always repeated.

Tested on: Plasmodium yoelii
Test: NOVARTIS: Antimalarial liver stage activity measured as reduction in Plasmodium yoelii schizont area in HepG2-A16-CD81 cells by immuno-fluorescence, and median schizont size at 10uM compound concentration
Format: functional, organism-based
Summary of the method: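 Host and parasite nuclei stained with Hoechst 33342, parasites with αPyHSP70 antibody; 25 images per well by high-content imaging; median parasite (schizont) area measured by automated image analysis, ~50 schizonts per experiment, two or more independent experiments.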

[1] = Plasmodium yoelii, HepG2-A16-CD81

SMILES	Schizont size	IC50 [1] [nM]	IC50 (hepg2-a16-cd81)
CCOC(=O)c1cnc2ccc(C(C)C)cc2c1O	31.42 um	352	
Brc1ccc(Nc2nc(NCc3ccco3)c3ccccc3n2)cc1	35.17 um	163	
COc1ccc2[nH]c3ccccc3c(=O)c2c1	30.27 um	135	
CCN(CC)CCCNc1nc2cc(OC)c(OC)cc2c2nc(-c3ccccc3)nn12	52.61 um	327	
Cc1nc2ccccc2c(O)c1CC=C(Cl)Cl	43.21 um	130	
Cc1ccc2[nH]c(C)c(Br)c(=O)c2c1	29.96 um	252	
CCOC(=O)C1=C(C)NC2=C(C(=O)C(C(=O)OCC)C(c3cccc(OC)c3)C2)C1c1cc(OC)c(OC)c(OC)c1 (configuration not stated)	109.59 um	232	
Oc1cccc2ccc(Nc3ccccn3)nc12	30.16 um	142	
CC(Oc1ccc(Cl)cc1Cl)c1nc(-c2ccc(NC(=O)c3ccco3)cc2)no1 (configuration not stated)	28.18 um	154	
COc1ccc2nc(C)cc(Nc3ccc(Oc4ccc5ccccc5c4Cl)c(Cl)c3)c2c1	31 um	114	
CCCN(CCC)[P+](CCC)(c1ccc([P+](CCC)(N(CCC)CCC)N(CCC)CCC)cc1)N(CCC)CCC	28.29 um	280	
Cc1nc2ccc(Br)cc2c(O)c1CC(C)C	30.79 um	244	
O=C(Cc1ccccc1)NC(c1ccc(Cl)cc1)c1ccc2cccnc2c1O (configuration not stated)	17.33 um	190	
Cc1ccc(C2Sc3ccccc3NC3=C2C(=O)c2ccccc23)cc1 (configuration not stated)	27.03 um	278	
CCOc1ccc(Nc2nc(NCc3ccco3)c3ccccc3n2)cc1	75.78 um	105	
CCOC(=O)c1cnc2ccc(OC)cc2c1NCc1cccs1	31.63 um	193	
CC(=O)N(C)C1=C(N2CCOCC2)C(=O)c2ccccc2C1=O	38.72 um	229	
Cn1ncnc2c(=O)n(C)c(=O)nc1-2	12.53 um	103	
C[C@@H]1CCC[C@@H](C[C@H]2Cc3cc(O)cc(O)c3C(=O)O2)O1	41.96 um	112	
Cc1cccc(NC(=S)NC2CC3CCCC(C2)N3CCc2ccccc2)c1 (configuration not stated)	67.74 um	277	
CN(C)c1oc(-c2ccc(Cl)cc2Cl)nc1[P+](c1ccccc1)(c1ccccc1)c1ccccc1.[I-]	19.41 um	129	

SMILES	Schizont size	IC50 [1] [nM]	IC50 (hepg2-a16-cd81)
CCN(CC)CCCN(Cc1cc2cc(OC)c(OC)cc2[nH]c1=O)C(=S)Nc1cccc(Cl)c1	60.54 um	162	
Cc1cc(C)nc(NC(=N)Nc2cccc(O)c2)n1	88.2 um	152	
COc1ccc2sc(Nc3nc(-c4ccccn4)cs3)nc2c1	28.91 um	159	
CC(Oc1ccc(Cl)cc1Cl)c1nc(-c2ccc(NC(=O)c3cccs3)cc2)no1 (configuration not stated)	21.92 um	114	
CCC(C)Nc1nc(NC(C)CC)nc(N2CCCCCC2)n1 (configuration not stated)	20.35 um	300	
Cc1oc2c(c1C(=O)NCC1CCCO1)C(=O)c1ccccc1C2=O (configuration not stated)	21.4 um	189	
Cl.OCCNc1nc(Nc2ccc(F)cc2)nc2ccccc12	91.12 um	136	
Cc1nc2cc(-c3ccc(I)cc3)nn2c(O)c1C	35.28 um	118	
CCNC(=O)C1CCN(c2cccc3c2C(=O)N(C2CCCCCCC2)C3=O)CC1	30.48 um	269	
Cc1cc(NC(c2cccc(Br)c2)c2ccc3cccnc3c2O)no1 (configuration not stated)	16.28 um	147	
COc1ccc(-c2n(C)c3ccccc3[n+]2CC(=O)OC2CC(C)CCC2C(C)C)cc1.[Cl-] (configuration not stated)	14.3 um	156	
Nc1ccc(-c2nc3cc(Oc4ccc(Oc5ccc6[nH]c(-c7ccc(N)cc7)nc6c5)cc4)ccc3[nH]2)cc1	116.48 um	319	
Cc1oc2c(c1C(=O)NCCCn1ccnc1)C(=O)c1ccccc1C2=O	12.53 um	119	
Cc1[nH]c2ccccc2c(=O)c1Br	29.43 um	214	
Cc1ccc(Nc2nc(NCc3ccccc3)c3ccccc3n2)cc1	31.73 um	278	
CCOC(=O)c1cnc2ccc(OC)cc2c1O	30.16 um and 29.96 um		135 nM and 293 nM
CCCC(=O)N1CCN(c2nc(Cc3ccccc3)c3c(c2C#N)CC(C)(C)OC3)CC1	22.44 um	348	
Cc1ccc2cc(C)c(Nc3ccc(Cl)cc3)nc2c1	42.06 um	148	
CC[n+]1c(C=C2C=C(C)OC(C)=C2)sc2ccccc21.[Cl-]	25.36 um	245	
O=c1c2ccccc2[nH]c2ccc(I)cc12	24.95 um	105	
CCCc1nc2ccc(NC(=O)c3ccco3)cc2c(=O)n1Cc1ccc(-c2ccccc2)cc1	25.78 um	306	

SMILES	Schizont size	IC50 [1] [nM]	IC50 (hepg2-a16-cd81)
CCOC(=O)C1=C(C)NC2=C(C(=O)C(C(=O)OCC)C(c3ccc(OC)cc3)C2)C1c1ccc(OC)c(OC)c1 (configuration not stated)	86.53 um	240	
O=C(Nc1ccc(-c2ccc(Cl)cc2)cc1)c1cccs1	31.73 um	151	
Cc1cccc2c1[nH]c1nc(SCC(C)C)nnc12	36.43 um	152	
CCOC(=O)c1ccc(NCc2c(C)[nH]c3ccccc3c2=O)cc1	18.27 um	137	
O=C(NC1CC1)c1ccc(CSCc2ccccc2Cl)o1	26.09 um	140	
O=c1c2ccccc2[nH]c2ccc(F)cc12	29.64 um	223	
Cc1ccccc1N=Nc1ccc(NC(=O)c2ccco2)c(C)c1	51.87 um	300	
O=C1c2ccccc2C2=Nc3ccccc3SC(c3cccc(F)c3)C12 (configuration not stated)	30.06 um	162	
CCCN[P+](CC(C)C)(NCCC)NCCC	27.24 um	281	
COc1ccc2nc(C)cc(Nc3ccc(Oc4ccc(Cl)c5ccccc45)c(Cl)c3)c2c1	22.65 um	267	
CCOC(=O)C1=C(C)NC2=C(C(=O)C(C(=O)OCC)C(c3ccccc3OC)C2)C1c1ccc([N+](=O)[O-])cc1 (configuration not stated)	76.3 um	335	
O=C(Nc1c2ccccc2nc2ccccc12)c1cc(Cl)ccc1O	43.52 um	181	
c1ccc(CNc2nc(Nc3ccccc3)nc3ccccc23)cc1	29.85 um	153	
CCCCCCOc1ccc(NC(=O)c2cccs2)cc1	27.87 um	139	
COc1ccc(Nc2nc(NCc3ccccc3)c3ccccc3n2)cc1	29.96 um	305	
CCC(Sc1nnc(-c2ccc(C)cc2)c(-c2ccc(C)cc2)n1)C(=O)NCCOC (configuration not stated)	42.59 um	303	
O=[N+]([O-])c1cccc(C(Nc2nccs2)c2ccc3cccnc3c2O)c1 (configuration not stated)	43.42 um	358	
Cl.Clc1cccc(Nc2nc(NCc3ccco3)c3ccccc3n2)c1	36.64 um	383	
CCCCNC(=O)C1CCC(CN(Cc2c(Cl)cccc2Cl)S(=O)(=O)c2ccc(Br)cc2)CC1 (configuration not stated)	29.64 um	124	
[Br-].c1ccc(-c2nn(-c3ccccc3)[n+](-c3ccccc3)n2)cc1	26.51 um	107	
CCCc1c(C)nc2ccccc2c1O	34.55 um	279	

SMILES	Schizont size	IC50 [1] [nM]	IC50 (hepg2-a16-cd81)
C=CCc1c(C)nc2ccc(Br)cc2c1O	32.46 um	181	
O=c1c2c([nH]c3ccccc13)CCCCCCCCCC2	25.15 um	99	
OC1=C2C(=Nc3ccccc3SC2c2ccc(Br)cc2)c2ccccc21 (configuration not stated)	34.03 um	327	
CCCC(=O)NC(c1ccc(Cl)cc1)c1ccc2cccnc2c1O (configuration not stated)	14.09 um	190	
Cc1cc(C(=O)Nc2cnn(Cc3ccc(Cl)cc3Cl)c2)no1	57.82 um	335	
Cc1ccc(-c2cn3c([n+]2-c2ccc(C)cc2)CCCCC3)cc1	27.24 um	146	
Oc1cccc2ccc[n+](CC(O)Cn3c4ccccc4c4ccccc43)c12.[Cl-] (configuration not stated)	49.37 um	311	
CCCCCCCc1cc(O)c2c3c(c(=O)oc2c1)CCC(C)C3 (configuration not stated)	31.52 um	247	
COc1ccc(C2N(Cc3ccccc3)c3ccccc3N2Cc2ccccc2)cc1	30.79 um	121	
OC1=C2C(=Nc3ccccc3SC2c2ccco2)c2ccccc21 (configuration not stated)	31.63 um	113	
O=C1c2ccccc2C2=Nc3ccccc3SC(c3ccccc3F)C12 (configuration not stated)	28.6 um	239	
CCN1CCN(c2c(C(=O)c3ccccc3)cnc3cc(OC)c(OC)cc23)CC1	89.76 um	367	
CCCCNC(=O)C(CC)Sc1nnc(-c2ccc(C)cc2)c(-c2ccc(C)cc2)n1 (configuration not stated)	31 um	291	
CN(C)c1ccc(-c2n(C)c3ccccc3[n+]2C)cc1.[Cl-]	46.86 um	175	
CC[n+]1c(C=C2C=CN(C)C=C2)ccc2cc(C)ccc21.[I-]	25.57 um	170	
CCCCc1c(CCC)c(=N)c2ccccc2n1C.I	58.14 um	244	
Cc1nc2c(C)cccc2c(O)c1CC=C(Cl)Cl	31.21 um	169	
CCCCN(CCCC)S(=O)(=O)c1ccc(NC(=O)c2ccco2)cc1	35.28 um	377	
